Runt-SMMHC FRET: inhibitors of RUNX1 Runt–CBFb-SMMHC binding, primary screen, biochemical, FRET, Cerulean-Runt, Venus-CBFb-SMMHC, uHTS | Runt-related transcription factor 1 (Homo sapiens) + Core-binding factor subunit beta … | Cerulean-Runt/Venus-CBFb-SMMHC FRET ratio 530/480, 1 h | inhibition, % at 20 µM | actives 0.74% (n = 220,000) | AID 1434, 2008;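 active = mean inhibition across duplicate retests at 20 µM reaching about 50%, limit read from the data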;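 note: inhibitors lower the FRET ratio by blocking Runt binding to CBFb-SMMHC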
Target sequence (Q01196 whole entry, looked up): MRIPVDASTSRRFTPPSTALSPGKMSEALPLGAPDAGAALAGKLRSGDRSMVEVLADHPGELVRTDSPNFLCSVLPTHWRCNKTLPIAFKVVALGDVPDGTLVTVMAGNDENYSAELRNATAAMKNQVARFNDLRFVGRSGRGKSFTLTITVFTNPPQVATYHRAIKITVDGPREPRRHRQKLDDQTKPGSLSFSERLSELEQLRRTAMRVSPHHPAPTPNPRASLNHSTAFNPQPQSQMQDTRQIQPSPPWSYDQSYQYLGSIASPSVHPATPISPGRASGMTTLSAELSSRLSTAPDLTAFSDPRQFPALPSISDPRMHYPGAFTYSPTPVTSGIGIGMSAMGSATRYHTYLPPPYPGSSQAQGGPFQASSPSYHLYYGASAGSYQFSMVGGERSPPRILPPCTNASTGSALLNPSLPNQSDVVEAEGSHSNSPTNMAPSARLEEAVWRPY
Target sequence (Q13951 whole entry, looked up): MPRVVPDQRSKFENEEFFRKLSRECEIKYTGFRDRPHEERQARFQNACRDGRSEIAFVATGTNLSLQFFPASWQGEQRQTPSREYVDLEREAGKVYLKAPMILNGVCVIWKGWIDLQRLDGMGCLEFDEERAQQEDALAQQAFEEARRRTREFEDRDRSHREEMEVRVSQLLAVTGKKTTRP
Hck Nef HTS: inhibitors of Nef-activated human Hck kinase, primary screen, biochemical, Z-Lyte FRET, 384-well, Hck-YEEI; Tyrosine-protein kinase HCK (Homo sapiens), P08631; inhibition, % at 20 µM; AID 463187, 2010; actives 0.68% (n = 220,000); Recombinant Hck-YEEI plus Nef, Z-Lyte FRET kinase assay;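 active = Hck-Nef kinase inhibition above about 50%, limit read from the data; inactive = inhibition below that limit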
RanGTP-Impb inh: inhibitors of RanGTP-importin-beta interaction, primary screen, biochemical, FRET, CFP-Ran, YFP-importin-beta, homogeneous. Ran GTPase (GTP-bound) - importin-beta complex. cell-free CFP-Ran/YFP-importin-beta FRET ratio. inhibition, % (no concentration beside the values). actives 1.1% (n = 300,000). AID 2216, 2009;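 active = more than half of the replicate wells show a fall in the fluorescence ratio signal beyond about 16%, limit read from the data, passing the limit was not always enough; inconclusive = exactly half of the replicate wells pass the set limit; inactive = fewer than half of replicates pass the limit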
Runt-CBFb FRET: inhibitors of RUNX1 Runt–CBFb binding, primary screen, biochemical, FRET, Cerulean-Runt, Venus-CBFb, uHTS | Runt-related transcription factor 1 (Homo sapiens) + Core-binding factor subunit beta … | Cerulean-Runt/Venus-CBFb FRET ratio 530/480, 1 h | inhibition, % at 20 µM | actives 0.46% (n = 220,000) | AID 1496, 2009;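 active = inhibition over about 50% at 20 µM in the single-dose screen, limit read from the data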
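Assay system: Cerulean-Runt domain / Medium: Tris 50 mM pH 7.5, KCl, K2SO4, 0.01% BSA / Timing: protein complex preformed 1 h, compound exposure 1 h, room temperature, dark / Measured by: FRET, excitation 422 nm, emission at 530 and 480 nm / Evaluation: loss of energy transfer signal / Control set: 5 µM unlabeled CBFb as full-inhibition high control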
CaV13 ICDI inh: Disruptors of the CACNA1D IQ motif to Ca2+-dependent inactivation inhibitor domain association, primary screening, Förster resonance energy transfer in intact living …; actives 0.098% (n = 340,000); inhibition, % at 12.3 µM; HEK cells, CFP/YFP FRET ICDI-IQ, plate reader, 10 min; percent FRET-ratio fall versus neutral wells; AID 743397;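 active = mean replicate inhibition of at least 30% and at least 1% of replicates passing that level; inconclusive = only one of the two criteria is met; inactive = neither criterion is met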
Of the large screens only hits and unclear results are named; the others gave an inactive call. The list is not random: actives were taken first. Their share in the collection is about 1.5%.

O=C(NCCCn1ccnc1)c1cc(-c2ccc(Br)cc2)on1	none
O=C(COC(=O)c1cc2c(s1)CCC2)Nc1ccc(F)cc1	none
O=C(CCNS(=O)(=O)c1cccc2nsnc12)NC1CCCc2ccccc21 (stereo unspecified)	none
COc1ccc2sc3ccccc3c(=O)c2c1	RanGTP-Impb inh 95
COc1ccc(Cn2c(O)c(C=Nc3ccc(O)cc3)c3ccccc3c2=O)cc1	RanGTP-Impb inh 30
COc1ccc(CNC(=O)C(C#N)c2nc3ccccc3nc2N2CCCC2)cc1 (stereo unspecified)	RanGTP-Impb inh inconclusive (no result: CaV13 ICDI inh)
Cc1ccc2c(c1)N(CC(=O)NCc1ccco1)C(=O)CO2	none
O=C(c1cnn(C(=O)c2cccc(S(=O)(=O)N3CCOCC3)c2)c1)c1cc(Cl)cc(Cl)c1O	none (no result: CaV13 ICDI inh)
O=C(O)CCc1ccc(-c2cccs2)n1CC1CCCO1 (stereo unspecified)	Runt-SMMHC FRET 86, RanGTP-Impb inh 18
COc1ccc(OC)c(N=c2oc3cc(O)ccc3cc2C(N)=O)c1	Runt-SMMHC FRET 117.2, RanGTP-Impb inh 157.7, Runt-CBFb FRET 119.7
CC1=Nc2ccc(C)c3nc(C)cc(c23)N1c1ccc(C)cc1	RanGTP-Impb inh 65 (no result: Runt-SMMHC FRET, Runt-CBFb FRET)
COc1ccc(OCCN2C(=O)c3ccccc3C2=O)cc1	none
CCCc1cc(NCc2ccccn2)n2nc(C)c(-c3ccccc3)c2n1	none
CCCNc1cc(=S)nc(N)[nH]1	RanGTP-Impb inh 36
N#CC(C(=O)NC1CCCCC1)c1nc2ccccc2nc1N1CCOCC1 (stereo unspecified)	none (no result: Hck Nef HTS, RanGTP-Impb inh, CaV13 ICDI inh)
NC(=S)N/N=C/c1cccc(O)c1O	none
CC1CCN(c2nc3ccccc3nc2C(C#N)C(=O)NC2CCCCC2)CC1 (stereo unspecified)	RanGTP-Impb inh 49.7 (no result: Hck Nef HTS, CaV13 ICDI inh)
O=S(=O)(NC1CCCCC1N1CCC(O)CC1)c1ccccc1 (stereo unspecified)	RanGTP-Impb inh 56 (no result: Runt-SMMHC FRET, Hck Nef HTS, Runt-CBFb FRET)
S=c1[nH]c2ccc(Cc3ccc4[nH]c(=S)[nH]c4c3)cc2[nH]1	CaV13 ICDI inh 42 (no result: Runt-SMMHC FRET, Hck Nef HTS, Runt-CBFb FRET)
O=C(NC1CCC(NC(=O)C(F)(F)C(F)F)CC1)C(F)(F)C(F)F (stereo unspecified)	none
O=S(=O)(O)c1cccc2c(N=Nc3ccc(O)c4ncccc34)cccc12	RanGTP-Impb inh 16 (no result: Runt-SMMHC FRET, Hck Nef HTS, Runt-CBFb FRET, CaV13 ICDI inh)
COc1ccc(Cn2c(-c3ccccc3)nc3c(c(=O)c4ccccc4n3C)c2=O)cc1	none
CC(=O)c1c(C)[nH]c(C(=O)NCc2ccccc2)c1C	Runt-CBFb FRET 50 (no result: CaV13 ICDI inh)
CN(C(=O)CSc1nc2ccccc2s1)c1c(N)n(Cc2ccccc2)c(=O)[nH]c1=O	none
O=C(COc1ccccc1)Nc1cccc(-c2ccc(N3CCOCC3)nn2)c1	RanGTP-Impb inh inconclusive (no result: Runt-SMMHC FRET, Hck Nef HTS, Runt-CBFb FRET)
Cc1cccc(C)c1Nc1nnc(SC/C(O)=C(\C#N)c2nc3ccccc3[nH]2)s1	none
COC(CNC(=O)c1ccc(Cn2c(=S)[nH]c3cc4c(cc3c2=O)OCO4)cc1)OC	RanGTP-Impb inh 125
c1ccc2c(c1)[nH]c1ccccc12	none (no result: Runt-SMMHC FRET, Hck Nef HTS, Runt-CBFb FRET, CaV13 ICDI inh)
CS(=O)(=O)Nc1cccc(NC(=O)c2ccc(-n3ccnc3)c3ccoc23)c1	none (no result: Runt-SMMHC FRET, Hck Nef HTS, RanGTP-Impb inh, Runt-CBFb FRET)
COc1ccc(CCn2c(=N)c(C(=O)NC3CCCC3)cc3c(=O)n4ccccc4nc32)cc1	none (no result: Runt-SMMHC FRET, Hck Nef HTS, Runt-CBFb FRET)
Cc1ccc(/C(O)=C2/C(=O)C(=O)N(CCN3CCOCC3)C2c2ccccn2)cc1 (stereo unspecified)	RanGTP-Impb inh 22.1
CCOC(=O)C1=C(CSc2nc3c(cc2C#N)CN(C)CC3)OC(N)=C(C#N)C1c1ccccc1 (stereo unspecified)	Runt-SMMHC FRET 104, RanGTP-Impb inh 32
C/C(=N\Nc1cc(C)nc(-c2ccccc2O)n1)c1ccccc1O	RanGTP-Impb inh 28
COCCCNC(=S)NCCNc1nc2c(C)c(C)ccc2cc1C#N	Runt-SMMHC FRET 64 (no result: RanGTP-Impb inh)
COc1ccc(Cn2c(=N)c(C(=O)NC3CCCCC3)cc3c(=O)n4ccccc4nc32)cc1	RanGTP-Impb inh 27.6 (no result: Runt-SMMHC FRET, Hck Nef HTS, Runt-CBFb FRET)
CCC(C)n1c(-c2ccco2)nc2nc3ccccc3nc21 (stereo unspecified)	none (no result: Runt-CBFb FRET, CaV13 ICDI inh)
CN1CCN(Cc2cc(=O)oc3cc4c(cc23)CCC4)CC1	none
CCOc1ccc(S(N)(=O)=O)cc1-c1nc2c(C(C)(C)C)nn(C)c2c(=O)[nH]1	none
Cc1ccc(Nc2cc(C)nc3c(C)cccc23)cc1	none (no result: Runt-SMMHC FRET, Hck Nef HTS, Runt-CBFb FRET)
O=c1oc2ccccc2cc1-c1csc(NN=C2CCCC2)n1	none
CC(Oc1ccc(Cl)cc1Cl)C(=O)NCCCn1ccnc1 (stereo unspecified)	Runt-SMMHC FRET 81
Cc1cc(C)nc(SCCC(=O)N(C)C)n1	none
Cc1ccccc1-n1c2nc(=O)n(C)c(=O)c-2cc2ccccc21	Runt-SMMHC FRET 81, RanGTP-Impb inh 136
O=C(CCc1nnc(Cc2ccc(-c3ccccc3)cc2)o1)NCCc1ccccn1	none
CC1(C)Cc2nc(Cl)c(C#N)cc2CO1	none
Nc1c2c(nc3sc4c(c13)CCCC4)CCCCCC2	Hck Nef HTS 59
COc1ccc2[nH]cc(/C=C/C(=O)c3ccccc3)c2c1	RanGTP-Impb inh 25
CC1(C)CC(=O)C2=C(C1)N(CCN1CCOCC1)C1=C(C(=O)CC(C)(C)C1)C2c1cccc(F)c1	Runt-SMMHC FRET 78, RanGTP-Impb inh 130, Runt-CBFb FRET 63
Cc1cc2c(c(=O)n1CCN(C)C)C(c1ccncc1)C(C#N)=C(N)O2 (stereo unspecified)	none
NS(=O)(=O)c1ccc(NC(=S)NC2CCCCCC2)cc1	none
COc1ccccc1C(=O)Nc1ccnn1C1CCN(C(C)CSC)CC1 (stereo unspecified)	RanGTP-Impb inh 23 (no result: Runt-SMMHC FRET, Hck Nef HTS, Runt-CBFb FRET)
CCCOc1ccc(-c2nn(-c3ccccc3)cc2/C=C2\SC(N)=NC2=O)cc1	RanGTP-Impb inh 19
O=C(Nc1ccccc1)c1cnc[nH]1	Runt-CBFb FRET 89 (no result: CaV13 ICDI inh)
c1csc(-c2ccn[nH]2)c1	none
